Reference: ChEMBL document CHEMBL5506039, “Discovery and Optimization of Tambjamines as a Novel Class of Antileishmanial Agents” (J Med Chem, 2024)

Columns and labels:
[1] = Cytotoxicity against mouse J774.A1 cells assessed as reduction in cell survival measured after 96 hrs by SYBR Green II dye based analysis; assay type: toxicity
Method in brief: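 Uninfected J774A.1 macrophages, 1 × 10⁴ cells/well in DMEM/10% HI-FBS, reattached 3 h, then exposed to compounds for 96 h. DNA content read after lysis with SYBR Green II (1:1000 in 1% Triton/PBS), 1 h dark at room temperature, fluorescence Ex 485/Em 535.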

[2] = Therapeutic index, ratio of EC50 for mouse J774.A1 cells to EC50 for antileishmanial activity against Leishmania mexicana MNYC/BZ/62/M379 amastigotes expressing red-shifted firefly luciferase from integrated ribosomal (28S) RNA locus infected in mouse J774.A1 cells; assay type: toxicity, cell-based; details: read-out: TI
Leishmania mexicana [3] = assay: (§1) Antileishmanial activity against Leishmania mexicana MNYC/BZ/62/M379 amastigotes expressing red-shifted firefly luciferase from integrated ribosomal (28S) RNA locus infected in mouse J774.A1 cells assessed as reduction in parasite survival measured after 96 hrs by luminescence based analysis; assay type: functional, organism-based; details: MNYC/BZ/62/M379, J774.A1, 96 h
Method in brief: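 J774A.1 macrophages infected with stationary-phase luciferase-expressing promastigotes at 10:1 parasites:macrophage, overnight at 37 °C, 5% CO₂. Non-internalized parasites washed off and 1 × 10⁴ cells/well replated in MEM/10% HI-FBS. Compounds in DMSO added as serial 3-fold dilutions (typically 10 μM–1 nM) for 96 h. Luciferase luminescence read; EC50 from log-transformed sigmoidal variable-slope fit. Mean ± SD of ≥2 independent experiments.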

Leishmania mexicana [4] = assay: as §1, with “as” for “as reduction in”, “survival at 0.1 uM” for “survival”, “analysis relative to control” for “analysis”; assay type: functional; details: MNYC/BZ/62/M379, J774.A1
[5] = Cytotoxicity against mouse J774.A1 cells assessed as cell survival at 0.1 uM measured after 96 hrs by SYBR Green II dye based analysis relative to control; assay type: toxicity; details: read-out: Survival
Method in brief: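 Uninfected J774A.1 mouse macrophages were plated at 1 × 10⁴ cells/well in DMEM with 10% heat-inactivated FBS and left 3 h at 37 °C to reattach. Compounds were added from DMSO, and analogues were screened at 0.1 μM. After 96 h at 37 °C in 5% CO₂, medium was removed. SYBR Green II (1:1000 in 1% Triton/PBS) was added for 1 h in the dark at room temperature, and fluorescence was read at Ex 485/Em 535 as a DNA-content measure of viability.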

Structure (SMILES) | EC50 at 96 h [1] [nM] | selectivity ratio [2] | EC50 (Leishmania mexicana [3]) [nM] | survival at 0.1 µM (Leishmania mexicana [4]) [%] | viability at 96 h, 0.1 µM [5] [%]
COC1=CC(c2ccc[nH]2)=N/C1=C\NC1CCCCC1 | > 1000 | > 25 | 40.5 | 7.33 | 88.9
FC(F)(F)Oc1ccc(N/C=C2\N=C(c3ccc[nH]3)C3=C2CCCC3)cc1 |  |  |  | 84.9 | 92.7
FC(F)(F)Oc1ccc(OC2=CC(c3ccc[nH]3)=N/C2=C\NC2CCCCCCC2)cc1 | 982 | 9.9 | 99 | 37.6 | 92.9
FC(F)(F)Oc1ccc(C2=CC(c3ccc[nH]3)=N/C2=C\NC2CCCCCC2)cc1 |  |  |  | 77.9 | 95.8
C[C@H]1CC[C@@H](N/C=C2\N=C(c3ccc[nH]3)C=C2Oc2ccc(OC(F)(F)F)cc2)CC1 |  |  |  | 79.9 | 112
Clc1ccc(OC2=CC(c3ccc[nH]3)=N/C2=C\NC2CCCCCC2)cc1 | 367 | 5.8 | 63.7 | 19.8 | 100
CCCCCCCCCCCCCCCCOP(=O)([O-])OCC[N+](C)(C)C [MILTEFOSINE] | > 100000 | > 29 | 3460 | 0.02 | 39.2
COC1=CC(c2ccc[nH]2)=N/C1=C\Nc1ccc(Cl)cc1 | > 1000 | > 21 | 47 | 9.85 | 95.4
COC1=CC(c2ccc[nH]2)=N/C1=C\Nc1ccccc1OC(F)(F)F |  |  |  | 69.9 | 81
CC1=C/C(=C/NC2CCCCCC2)N=C1c1ccc[nH]1 |  |  |  | 89 | 127
C[C@H]1CC[C@H](N/C=C2\N=C(c3ccc[nH]3)C=C2c2ccc(OC(F)(F)F)cc2)CC1 |  |  |  | 81.6 | 116
CCCCCCCCCCCN/C=C1\N=C(c2ccc[nH]2)C=C1Oc1ccc(OC(F)(F)F)cc1 |  |  |  | 58 | 96.7
CCC1=C(CC)/C(=C/NC2CCCCCC2)N=C1c1ccc[nH]1 |  |  |  | 27.5 | 26.7
CC1=C(C)/C(=C/NC2CCCCCC2)N=C1c1[nH]c(C)cc1C |  |  | 182 | 43.8 | 56.8
CC1=C(C)/C(=C/Nc2ccc(OC(F)(F)F)cc2)N=C1c1ccc[nH]1 |  |  |  | 102 | 77.2
Fc1cc(F)cc(OC2=CC(c3ccc[nH]3)=N/C2=C\NC2CCCCCC2)c1 |  |  |  | 87.2 | 65.8
C(/NC1CCCCCCC1)=C1/N=C(c2ccc[nH]2)C2=C1CCCC2 |  |  |  | 33.4 | 75.8
CCC1=C(CC)/C(=C/NC2CCCCCCC2)N=C1c1ccc[nH]1 |  |  |  | 17 | 29.5
CCC1=C/C(=C/NC2CCCCCCC2)N=C1c1ccc[nH]1 |  |  |  | 34.6 | 35.8
CC1=C(C)/C(=C/Nc2ccc(Cl)cc2)N=C1c1ccc[nH]1 |  |  |  | 92.2 | 88.1
CC1=C(C)/C(=C/Nc2ccc(Oc3ccc(C)cc3)cc2)N=C1c1ccc[nH]1 |  |  |  | 111 | 66.2
COc1ccc(Oc2ccc(N/C=C3\N=C(c4ccc[nH]4)C(C)=C3C)cc2)cc1 |  |  |  | 108 | 65.9
CCC1=C/C(=C/NC2CCCCCC2)N=C1c1ccc[nH]1 |  |  |  | 33.9 | 32.2
Clc1ccc(N/C=C2\N=C(c3ccc[nH]3)C3=C2CCCC3)cc1 |  |  |  | 103 | 67.2
CC1=C(C)/C(=C/Nc2ccc(C)cc2)N=C1c1ccc[nH]1 |  |  |  | 74 | 54.2
C[C@H]1CC[C@H](N/C=C2\N=C(c3ccc[nH]3)C=C2Oc2cc(F)cc(F)c2)CC1 |  |  |  | 96.2 | 55.3
CC1=C/C(=C/NC2CCCCCCC2)N=C1c1ccc[nH]1 |  |  |  | 48.6 | 150
